Series [1] concerns the target Histone deacetylase 2 (Homo sapiens, UniProt Q92769). Kind of series: Inhibition of full length recombinant human C-terminal GST-tagged HDAC2 expressed in baculovirus infected insect cells using RHK-K(Ac)-AMC as substrate after 60 mins by fluorescence assay.
In series [2] the target is Histone deacetylase 4 (Homo sapiens, UniProt P56524). Kind of series: Inhibition of recombinant human C-terminal His-tagged/N-terminal GST-tagged HDAC4 (627 to 1084 residues) expressed in insect cells using Boc-K(Ac)-AMC as substrate after 60 mins by fluorescence assay.
Sequence of Histone deacetylase 4 (P56524 whole entry, the tested form may be a part): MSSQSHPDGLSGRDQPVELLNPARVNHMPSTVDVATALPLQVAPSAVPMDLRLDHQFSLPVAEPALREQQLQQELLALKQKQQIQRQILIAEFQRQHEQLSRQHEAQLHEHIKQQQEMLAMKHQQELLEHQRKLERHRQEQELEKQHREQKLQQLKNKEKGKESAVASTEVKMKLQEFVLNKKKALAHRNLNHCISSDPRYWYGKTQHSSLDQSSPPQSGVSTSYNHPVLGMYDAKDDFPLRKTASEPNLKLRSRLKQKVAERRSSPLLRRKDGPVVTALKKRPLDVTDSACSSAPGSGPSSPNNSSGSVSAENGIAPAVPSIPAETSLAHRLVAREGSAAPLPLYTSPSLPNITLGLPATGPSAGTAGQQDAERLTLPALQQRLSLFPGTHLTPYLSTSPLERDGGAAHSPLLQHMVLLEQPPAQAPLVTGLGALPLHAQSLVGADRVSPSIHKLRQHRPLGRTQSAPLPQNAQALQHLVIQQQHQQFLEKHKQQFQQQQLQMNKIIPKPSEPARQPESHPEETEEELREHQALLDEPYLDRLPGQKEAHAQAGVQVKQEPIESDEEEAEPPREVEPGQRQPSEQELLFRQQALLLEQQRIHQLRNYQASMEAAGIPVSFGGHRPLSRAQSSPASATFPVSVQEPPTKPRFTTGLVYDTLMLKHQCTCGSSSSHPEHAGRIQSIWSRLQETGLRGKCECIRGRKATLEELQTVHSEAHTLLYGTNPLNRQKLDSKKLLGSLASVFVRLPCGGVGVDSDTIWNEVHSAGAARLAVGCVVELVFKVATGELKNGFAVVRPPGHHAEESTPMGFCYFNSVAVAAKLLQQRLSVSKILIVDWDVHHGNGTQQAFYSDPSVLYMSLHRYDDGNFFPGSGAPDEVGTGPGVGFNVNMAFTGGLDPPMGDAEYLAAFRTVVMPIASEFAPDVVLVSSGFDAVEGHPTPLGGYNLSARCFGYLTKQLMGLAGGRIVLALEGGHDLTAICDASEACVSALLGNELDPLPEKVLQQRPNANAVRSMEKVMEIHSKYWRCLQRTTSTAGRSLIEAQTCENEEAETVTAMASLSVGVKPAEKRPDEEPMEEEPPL
Series [3] concerns the target Histone deacetylase 5 (Homo sapiens, UniProt Q9UQL6). Kind of series: Inhibition of recombinant human C-terminal His-tagged HDAC5 (656 to 1122 residues) expressed in insect cells using Boc-K(Ac)-AMC as substrate after 60 mins by fluorescence assay.
Series [4] has as its target T1, Histone deacetylase 8 (Homo sapiens, UniProt Q9BY41).
T1 sequence (Q9BY41 whole entry): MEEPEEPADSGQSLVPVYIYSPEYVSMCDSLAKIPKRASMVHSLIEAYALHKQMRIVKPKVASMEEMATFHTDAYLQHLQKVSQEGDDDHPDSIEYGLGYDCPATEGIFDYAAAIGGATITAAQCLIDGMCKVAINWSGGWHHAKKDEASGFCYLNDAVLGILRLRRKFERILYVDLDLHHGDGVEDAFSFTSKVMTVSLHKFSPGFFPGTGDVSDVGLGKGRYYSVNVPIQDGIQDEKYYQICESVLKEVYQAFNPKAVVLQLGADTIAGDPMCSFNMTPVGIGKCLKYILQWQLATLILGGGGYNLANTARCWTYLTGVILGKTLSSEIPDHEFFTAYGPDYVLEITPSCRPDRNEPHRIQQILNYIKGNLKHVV
Kind of series: Inhibition of recombinant human C-terminal His-tagged/N-terminal Strep2-tagged HDAC8 (1 to 377 residues) expressed in insect cells using RHK-K(Ac)-AMC as substrate after 60 mins by fluorescence assay.

Series [5] concerns the target Histone deacetylase 9 (Homo sapiens, UniProt Q9UKV0). As to the kind of experiment: Inhibition of HDAC9 (unknown origin).
For series [6], the target named is T2, Histone deacetylase 11 (Homo sapiens, UniProt Q96DB2).
T2 sequence (Q96DB2 whole entry): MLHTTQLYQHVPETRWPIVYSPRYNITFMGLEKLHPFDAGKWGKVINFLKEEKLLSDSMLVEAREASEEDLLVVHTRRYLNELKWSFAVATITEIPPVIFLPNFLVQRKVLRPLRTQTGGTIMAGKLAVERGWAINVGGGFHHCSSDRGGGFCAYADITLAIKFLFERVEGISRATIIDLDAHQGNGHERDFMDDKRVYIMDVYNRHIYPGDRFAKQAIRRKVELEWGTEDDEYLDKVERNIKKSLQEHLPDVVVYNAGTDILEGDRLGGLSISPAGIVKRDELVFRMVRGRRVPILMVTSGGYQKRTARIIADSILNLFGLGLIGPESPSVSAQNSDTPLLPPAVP
As to the kind of experiment: Inhibition of recombinant human N-terminal Strep2-tagged HDAC11 (1 to 347 residues) expressed in baculovirus infected insect cells using Boc-Lys(TFA)-AMC as substrate after 60 mins by fluorescence assay.

Series [7] concerns the target T3, Protein deacetylase HDAC6 (Homo sapiens) (UniProt Q9UBN7).
T3 sequence (whole entry): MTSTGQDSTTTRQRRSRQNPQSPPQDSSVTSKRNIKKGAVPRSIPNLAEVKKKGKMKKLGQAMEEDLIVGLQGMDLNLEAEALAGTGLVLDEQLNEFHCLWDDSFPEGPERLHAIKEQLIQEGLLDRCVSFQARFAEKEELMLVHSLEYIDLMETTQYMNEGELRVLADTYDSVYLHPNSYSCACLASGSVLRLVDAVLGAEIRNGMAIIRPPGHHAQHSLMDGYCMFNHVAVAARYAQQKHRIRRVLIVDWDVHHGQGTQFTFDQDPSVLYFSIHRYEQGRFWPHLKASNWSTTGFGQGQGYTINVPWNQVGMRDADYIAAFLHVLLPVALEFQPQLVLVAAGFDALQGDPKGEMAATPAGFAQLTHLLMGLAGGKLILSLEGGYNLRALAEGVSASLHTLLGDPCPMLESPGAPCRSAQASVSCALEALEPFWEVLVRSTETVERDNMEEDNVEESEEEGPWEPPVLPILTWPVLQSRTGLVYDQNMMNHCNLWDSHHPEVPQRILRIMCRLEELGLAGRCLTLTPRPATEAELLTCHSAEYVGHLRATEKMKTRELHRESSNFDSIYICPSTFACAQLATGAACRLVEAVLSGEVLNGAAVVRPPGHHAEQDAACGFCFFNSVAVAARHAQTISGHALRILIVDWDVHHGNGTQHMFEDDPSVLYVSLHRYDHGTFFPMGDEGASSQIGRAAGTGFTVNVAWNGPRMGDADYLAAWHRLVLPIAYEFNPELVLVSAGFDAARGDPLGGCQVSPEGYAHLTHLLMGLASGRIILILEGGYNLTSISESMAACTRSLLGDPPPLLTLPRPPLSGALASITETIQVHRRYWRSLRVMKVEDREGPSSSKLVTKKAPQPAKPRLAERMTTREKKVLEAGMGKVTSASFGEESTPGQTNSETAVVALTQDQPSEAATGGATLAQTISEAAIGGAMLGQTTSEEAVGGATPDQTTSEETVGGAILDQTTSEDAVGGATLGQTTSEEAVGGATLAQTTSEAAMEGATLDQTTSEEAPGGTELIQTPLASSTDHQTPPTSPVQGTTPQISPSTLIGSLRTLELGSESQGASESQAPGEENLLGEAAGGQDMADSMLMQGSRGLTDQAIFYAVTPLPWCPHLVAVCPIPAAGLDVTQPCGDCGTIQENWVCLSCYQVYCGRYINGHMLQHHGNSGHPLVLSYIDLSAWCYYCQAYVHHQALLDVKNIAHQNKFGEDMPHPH
As to the kind of experiment: Inhibition of HDAC6 in human RPMI8226 cells assessed as increase in acetylated tubulin level by immunoblot analysis relative to control. The class given is cell-based. The method, boiled down: (§1)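 Multiple myeloma cells harvested in Tris-HCl lysis buffer (pH 7.4) with protease and phosphatase inhibitors, then centrifuged 17,000 g for 30 min at 4 °C. Lysates immunoblotted with specific antibodies for acetylated α-tubulin. Signal detected by ECL on film.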
For orientation: Immunoblotting shows a protein as a band on a membrane.

The target in series [8] is T3, Protein deacetylase HDAC6 (Homo sapiens). As to the kind of experiment: Inhibition of HDAC6 in human NCI-H929 cells assessed as increase in acetylated tubulin level by immunoblot analysis relative to control. The class given is cell-based. In short, it runs like this:
as §1

The target is the same in series [9]. Kind of series: Inhibition of HDAC6 in human U266 cells assessed as increase in acetylated tubulin level by immunoblot analysis relative to control. It counts as cell-based. The method, boiled down: as §1
In series [10] the test system is U-266. Kind of series: Antiproliferative activity against human U266 cells after 48 hrs by SRB assay. It counts as functional. The following applies: U-266, 48 h. The method, boiled down: (§2)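 Cells were exposed to test compounds at the indicated concentrations for 48 h. They were then fixed with 10% trichloroacetic acid, stained 30 min with 0.4% SRB in 1% AcOH, and washed with 1% AcOH. Bound dye was solubilized in 10 mM Tris base and OD read at 510 nm. Lines cultured in RPMI 1640 with 20% FBS and penicillin/streptomycin, 37°C, 5% CO2.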
Background: Sulforhodamine B stains cellular protein and so reports cell mass.

The subject of series [11] is NCI-H929. As to the kind of experiment: Antiproliferative activity against human NCI-H929 cells after 48 hrs by SRB assay. It counts as functional. As to conditions: NCI-H929, 48 h. The method, boiled down: as §2
Series [12] can be described thus: Antiproliferative activity against human HS5 cells after 48 hrs by SRB assay. It counts as cell-based. In short, it runs like this:
as §2

Sequence of Histone deacetylase 9 (Q9UKV0 whole entry): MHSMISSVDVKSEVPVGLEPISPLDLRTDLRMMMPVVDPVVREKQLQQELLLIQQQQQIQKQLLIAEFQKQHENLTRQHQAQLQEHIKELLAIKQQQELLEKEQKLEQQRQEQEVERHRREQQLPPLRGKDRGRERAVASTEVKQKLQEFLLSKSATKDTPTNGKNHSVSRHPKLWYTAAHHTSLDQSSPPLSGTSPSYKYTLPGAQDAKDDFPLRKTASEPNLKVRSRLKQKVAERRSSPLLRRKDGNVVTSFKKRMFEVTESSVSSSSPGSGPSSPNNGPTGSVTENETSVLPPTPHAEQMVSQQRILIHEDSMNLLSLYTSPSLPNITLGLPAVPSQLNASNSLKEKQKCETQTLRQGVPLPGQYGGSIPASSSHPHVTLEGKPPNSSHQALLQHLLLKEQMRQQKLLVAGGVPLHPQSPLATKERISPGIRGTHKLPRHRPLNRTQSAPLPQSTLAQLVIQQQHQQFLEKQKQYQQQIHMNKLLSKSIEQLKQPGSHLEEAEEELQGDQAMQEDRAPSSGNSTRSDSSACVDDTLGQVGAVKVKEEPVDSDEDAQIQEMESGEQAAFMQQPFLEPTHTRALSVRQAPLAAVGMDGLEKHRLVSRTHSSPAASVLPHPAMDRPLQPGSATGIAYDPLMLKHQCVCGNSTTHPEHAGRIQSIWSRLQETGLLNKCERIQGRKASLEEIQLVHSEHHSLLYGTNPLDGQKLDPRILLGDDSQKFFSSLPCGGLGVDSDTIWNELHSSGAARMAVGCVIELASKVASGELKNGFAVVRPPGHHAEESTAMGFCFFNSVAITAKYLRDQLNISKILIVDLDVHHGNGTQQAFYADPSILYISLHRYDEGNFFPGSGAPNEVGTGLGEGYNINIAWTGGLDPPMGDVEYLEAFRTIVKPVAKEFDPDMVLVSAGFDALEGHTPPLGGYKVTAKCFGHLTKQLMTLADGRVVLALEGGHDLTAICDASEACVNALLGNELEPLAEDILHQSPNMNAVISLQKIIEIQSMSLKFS
Sequence of Histone deacetylase 2 (Q92769 whole entry, the tested form may be a part): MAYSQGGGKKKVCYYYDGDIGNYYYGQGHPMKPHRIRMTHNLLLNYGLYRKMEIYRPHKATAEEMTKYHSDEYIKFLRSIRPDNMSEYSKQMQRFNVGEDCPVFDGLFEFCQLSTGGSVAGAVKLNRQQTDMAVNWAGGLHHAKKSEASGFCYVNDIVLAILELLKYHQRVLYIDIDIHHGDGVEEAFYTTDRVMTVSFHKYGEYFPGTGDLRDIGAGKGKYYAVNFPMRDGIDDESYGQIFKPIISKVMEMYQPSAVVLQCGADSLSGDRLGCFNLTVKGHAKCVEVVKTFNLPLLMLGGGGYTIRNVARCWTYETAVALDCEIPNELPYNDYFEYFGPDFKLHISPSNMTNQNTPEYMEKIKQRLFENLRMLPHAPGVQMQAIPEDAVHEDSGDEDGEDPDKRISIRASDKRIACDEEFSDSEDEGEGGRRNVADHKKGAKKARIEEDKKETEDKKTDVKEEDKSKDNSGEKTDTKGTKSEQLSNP
Sequence of Histone deacetylase 5 (Q9UQL6 whole entry, the tested form may be a part): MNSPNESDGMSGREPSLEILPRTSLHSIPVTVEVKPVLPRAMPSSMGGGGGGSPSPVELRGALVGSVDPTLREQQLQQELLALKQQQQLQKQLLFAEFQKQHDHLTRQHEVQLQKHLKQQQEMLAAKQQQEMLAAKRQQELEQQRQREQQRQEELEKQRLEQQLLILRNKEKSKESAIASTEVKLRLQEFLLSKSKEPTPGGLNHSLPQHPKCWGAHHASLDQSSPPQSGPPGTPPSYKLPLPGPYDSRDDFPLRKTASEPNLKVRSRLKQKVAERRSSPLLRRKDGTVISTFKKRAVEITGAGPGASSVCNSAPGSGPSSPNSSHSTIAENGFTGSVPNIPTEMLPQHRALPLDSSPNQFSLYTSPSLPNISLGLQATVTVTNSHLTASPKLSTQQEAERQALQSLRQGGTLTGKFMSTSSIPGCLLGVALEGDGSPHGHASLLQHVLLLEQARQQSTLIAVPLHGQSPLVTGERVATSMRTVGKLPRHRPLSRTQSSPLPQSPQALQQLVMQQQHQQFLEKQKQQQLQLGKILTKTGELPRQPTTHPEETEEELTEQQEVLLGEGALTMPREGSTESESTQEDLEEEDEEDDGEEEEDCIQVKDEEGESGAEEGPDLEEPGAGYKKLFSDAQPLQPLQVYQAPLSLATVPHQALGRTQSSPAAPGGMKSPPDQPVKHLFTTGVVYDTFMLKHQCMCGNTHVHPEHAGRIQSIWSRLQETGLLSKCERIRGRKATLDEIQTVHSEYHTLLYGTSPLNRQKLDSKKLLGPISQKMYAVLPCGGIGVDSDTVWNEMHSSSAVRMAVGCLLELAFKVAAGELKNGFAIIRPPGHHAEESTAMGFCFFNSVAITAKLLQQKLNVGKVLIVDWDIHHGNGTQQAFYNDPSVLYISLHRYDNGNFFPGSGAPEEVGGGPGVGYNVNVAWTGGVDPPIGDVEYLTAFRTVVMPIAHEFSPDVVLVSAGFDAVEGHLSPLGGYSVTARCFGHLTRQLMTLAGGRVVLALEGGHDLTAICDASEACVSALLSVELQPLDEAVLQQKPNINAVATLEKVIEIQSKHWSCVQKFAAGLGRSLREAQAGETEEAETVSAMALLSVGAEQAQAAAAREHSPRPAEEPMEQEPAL

With `O=C(NO)c1ccc(CNc2cccc3ncccc23)cc1`, the IC50 in series [1] came to 8.61 µM; in series [2], 4.82 µM; in series [3], 2.25 µM; in series [4] it was 0.636 µM; in series [5] it was 1.92 µM; in [6], 1 µM. Moreover, the inhibition entry in [7], in [8] and in series [9] was “Dose-dependent effect” in each case. Further, the GI50 came out at 28.4 µM in series [10] and 6.2 µM in series [11]. The concentration for 50% growth inhibition (GI50) at 48 h in series [12] is more than 100 µM.
Regarding `O=C(NO)c1ccc(CNc2cccc3cccnc23)cc1`, the IC50 in [1] turned out to be 12.5 µM; in [2], 4.44 µM; in series [3] it was 3.11 µM; in [4] it was 1.19 µM; in series [5] it was 1.53 µM; in series [6], 0.376 µM. The inhibition entry in [7], in series [8] and in series [9] was “Dose-dependent effect” throughout. The GI50 in series [10] was determined as 40.6 µM; in series [11], 9.14 µM. In series [12], this compound returned a GI50 at 48 h of more than 100 µM.

Broadly, the IC50 is the midpoint of a concentration-inhibition curve. For orientation: GI50 means the concentration giving 50% growth inhibition.

Values taken from ChEMBL document CHEMBL4024792, “(N-Hydroxycarbonylbenylamino)quinolines as Selective Histone Deacetylase 6 Inhibitors Suppress Growth of Multiple Myeloma in Vitro and in Vivo” (J Med Chem, 2018).
